From ChEMBL document CHEMBL4346684, “Synthesis and structure-bactericidal activity relationships of non-ketolides: 9-Oxime clarithromycin 11,12-cyclic carbonate featured with three-to eight-atom-length spacers at 3-OH” (Eur J Med Chem, 2019)
In brackets after ≈: the same amount, converted by molar mass.

Key:
Assay type in all cases: functional
[1] = tested on: Staphylococcus epidermidis; assay: Antimicrobial activity against Staphylococcus epidermidis E1 incubated in CAMHB medium for 20 hrs by two-fold microbroth dilution method; settings: E1, 20 h
Outline: (§1)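 Clinical isolates and ATCC strains, purified by plate activation and used fresh; inoculum about 5×10^5 CFU/ml final. Grown in CAMHB at 35 °C for 20 h.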

[2] = tested on: Staphylococcus aureus; assay: Antimicrobial activity against constitutively erythromycin resistant Staphylococcus aureus PU20 expressing c-ermC incubated in CAMHB medium for 20 hrs by two-fold microbroth dilution method; settings: PU20, 20 h
Outline: (§2)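 Purified fresh Staphylococcus isolate at about 5×10^5 CFU/ml final in CAMHB, 35 °C for 20 h. […] Each run included ATCC strains and reference antibiotics as QC, plus an antibiotic-free growth control.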

[3] = tested on: Streptococcus pneumoniae; assay: Antimicrobial activity against mef-encoded erythromycin resistant Streptococcus pneumoniae PU09 incubated in CAMHB medium for 20 to 24 hrs by two-fold microbroth dilution method
[4] = tested on: Staphylococcus aureus; assay: Antimicrobial activity against inducibly erythromycin-resistant Staphylococcus aureus PU32 expressing i-ermA incubated in CAMHB medium for 20 hrs by two-fold microbroth dilution method; settings: PU32, 20 h; outline: as §2
[5] = tested on: Staphylococcus aureus; assay: Antimicrobial activity against inducibly erythromycin resistant Staphylococcus aureus PU64 expressing i-ermA incubated in CAMHB medium for 20 hrs by two-fold microbroth dilution method; settings: PU64, 20 h; outline: as §2
[6] = tested on: Streptococcus pyogenes; assay: Antimicrobial activity against constitutively erythromycin resistant Streptococcus pyogenes A2 expressing c-erm incubated in CAMHB medium for 20 to 24 hrs by two-fold microbroth dilution method
Outline: (§3)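 Purified fresh Streptococcus isolate at about 5×10^5 CFU/ml final in CAMHB with 5% horse serum, 35 °C for 20–24 h. […] Each run included ATCC strains and reference antibiotics as QC, plus an antibiotic-free growth control.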

[7] = tested on: Streptococcus pyogenes; assay: Antimicrobial activity against erythromycin-susceptible Streptococcus pyogenes A3 incubated in CAMHB medium for 20 to 24 hrs by two-fold microbroth dilution method
[8] = tested on: Streptococcus pneumoniae; assay: Antimicrobial activity against constitutively erythromycin resistant Streptococcus pneumoniae PU27 expressing c-erm incubated in CAMHB medium for 20 to 24 hrs by two-fold microbroth dilution method; outline: as §3
[9] = tested on: Staphylococcus aureus; assay: Antimicrobial activity against erythromycin-susceptible Staphylococcus aureus ATCC 29213 incubated in CAMHB medium for 20 hrs by two-fold microbroth dilution method; settings: ATCC 29213, 20 h; outline: as §1
[10] = tested on: Streptococcus pneumoniae; assay: Antimicrobial activity against erythromycin-susceptible Streptococcus pneumoniae ATCC 49619 incubated in CAMHB medium for 20 to 24 hrs by two-fold microbroth dilution method
[11] = tested on: Staphylococcus aureus; assay: Antimicrobial activity against inducibly erythromycin-resistant and methicillin resistant Staphylococcus aureus PU32 expressing i-ermA incubated in CAMHB medium for 20 hrs by two-fold microbroth dilution method; settings: PU32, 20 h
Outline: (§4)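 Purified fresh Staphylococcus isolate at about 5×10^5 CFU/ml final in CAMHB, 35 °C for 20 h. Each run included ATCC strains and reference antibiotics as QC, plus an antibiotic-free growth control.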

[12] = tested on: Streptococcus pneumoniae; assay: Ratio of MBC to MIC for mef-encoded erythromycin resistant Streptococcus pneumoniae PU09
[13] = tested on: Streptococcus pneumoniae; assay: Bactericidal activity against erythromycin-susceptible Streptococcus pneumoniae ATCC 49619 assessed as reduction in colony formation incubated in CAMHB medium for 20 to 24 hrs followed by 24 hrs subculturing in the medium without test compound
[14] = tested on: Streptococcus pneumoniae; assay: Bactericidal activity against mef-encoded erythromycin resistant Streptococcus pneumoniae PU09 assessed as reduction in colony formation incubated in CAMHB medium for 20 to 24 hrs followed by 24 hrs subculturing in the medium without test compound
[15] = tested on: Staphylococcus aureus; assay: Antimicrobial activity against constitutively erythromycin resistant and methicillin resistant Staphylococcus aureus PU20 expressing c-ermC incubated in CAMHB medium for 20 hrs by two-fold microbroth dilution method; settings: PU20, 20 h; outline: as §4
[16] = tested on: Streptococcus pyogenes; assay: Antimicrobial activity against inducibly erythromycin resistant Streptococcus pyogenes 01-968 expressing i-ermA incubated in CAMHB medium for 20 to 24 hrs by two-fold microbroth dilution method
[17] = tested on: Streptococcus pneumoniae; assay: Ratio of MBC to MIC for erythromycin-susceptible Streptococcus pneumoniae ATCC 49619
[18] = tested on: Haemophilus influenzae; assay: Bactericidal activity against azithromycin-susceptible Haemophilus influenzae ATCC 49247 assessed as reduction in colony formation incubated in HTM broth medium for 20 to 24 hrs followed by 24 hrs subculturing in the medium without test compound
[19] = tested on: Haemophilus influenzae; assay: Antimicrobial activity against azithromycin-susceptible Haemophilus influenzae ATCC 49247 incubated in HTM broth medium for 20 to 24 hrs by two-fold microbroth dilution method
[20] = tested on: Streptococcus pyogenes; assay: Bactericidal activity against inducibly erythromycin resistant Streptococcus pyogenes 01-968 expressing i-ermA assessed as reduction in colony formation incubated in CAMHB medium for 20 to 24 hrs followed by 24 hrs subculturing in the medium without test compound
[21] = tested on: Haemophilus influenzae; assay: Ratio of MBC to MIC for azithromycin-susceptible Haemophilus influenzae ATCC 49247
[22] = tested on: Staphylococcus aureus; assay: Bactericidal activity against inducibly erythromycin-resistant and methicillin resistant Staphylococcus aureus PU32 expressing i-ermA assessed as reduction in colony formation incubated in CAMHB medium for 20 hrs followed by 24 hrs subculturing in the medium without test compound
[23] = tested on: Streptococcus pyogenes; assay: Ratio of MBC to MIC for inducibly erythromycin resistant Streptococcus pyogenes 01-968 expressing i-ermA

Row | Compound | MIC [1] [mg/L] | MIC [2] [mg/L] | MIC [3] [mg/L] | MIC [4] [mg/L] | MIC [5] [mg/L] | MIC [6] [mg/L] | MIC [7] [mg/L] | MIC [8] [mg/L] | MIC [9] [mg/L] | MIC [10] [mg/L] | MIC [11] [mg/L] | Ratio [12] | MBC [13] [mg/L] | MBC [14] [mg/L] | MIC [15] [mg/L] | MIC [16] [mg/L] | Ratio [17] | MBC [18] [mg/L] | MIC [19] [mg/L] | MBC [20] [mg/L] | other results
1 | C=CCO/N=C1\[C@H](C)C[C@@](C)(OC)[C@H](O[C@@H]2O[C@H](C)C[C@H](N(C)C)[C@H]2O)[C@@H](C)[C@H](O)[C@@H](C)C(=O)O[C@H](CC)[C@@]2(C)OC(=O)O[C@@H]2[C@H]1C | > 256 | > 256 | 16 (≈ 23.9 µM) | > 256 | > 256 | 128 (≈ 191 µM) | 16 (≈ 23.9 µM) | 128 (≈ 191 µM) | 128 (≈ 191 µM) | 8 (≈ 11.9 µM) | – | – | – | – | – | – | – | – | – | – | –
2 | C=CCO/N=C1\[C@H](C)C[C@@](C)(OC)[C@H](O[C@@H]2O[C@H](C)C[C@H](N(C)C)[C@H]2O)[C@@H](C)[C@H](OCC#Cc2cccc(N)n2)[C@@H](C)C(=O)O[C@H](CC)[C@@]2(C)OC(=O)O[C@@H]2[C@H]1C | 256 (≈ 320 µM) | 256 (≈ 320 µM) | 4 (≈ 4.99 µM) | 256 (≈ 320 µM) | 128 (≈ 160 µM) | 64 (≈ 79.9 µM) | 4 (≈ 4.99 µM) | 64 (≈ 79.9 µM) | 64 (≈ 79.9 µM) | 4 (≈ 4.99 µM) | – | – | – | – | – | – | – | – | – | – | –
3 | CC[C@H]1OC(=O)[C@H](C)[C@@H](OC(=O)CCNCCNc2cc3c(=O)c(C(=O)O)cn(C4CC4)c3cc2Cl)[C@H](C)[C@@H](O[C@@H]2O[C@H](C)C[C@H](N(C)C)[C@H]2O)[C@](C)(OC)C[C@@H](C)/C(=N\OC)[C@H](C)[C@H]2OC(=O)O[C@@]21C | – | – | 8 (≈ 7.84 µM) | – | – | – | – | – | – | 2 (≈ 1.96 µM) | 256 (≈ 251 µM) | 1 | 4 (≈ 3.92 µM) | 8 (≈ 7.84 µM) | > 256 | 16 (≈ 15.7 µM) | 2 | 128 (≈ 125 µM) | 128 (≈ 125 µM) | 32 (≈ 31.4 µM) | Ratio [21]: 1; MBC [22]: > 256 mg/L; Ratio [23]: 2
4 | C=CCO/N=C1\[C@H](C)C[C@@](C)(OC)[C@H](O[C@@H]2O[C@H](C)C[C@H](N(C)C)[C@H]2O)[C@@H](C)[C@H](OCC#Cc2ccc(N)nc2)[C@@H](C)C(=O)O[C@H](CC)[C@@]2(C)OC(=O)O[C@@H]2[C@H]1C | 256 (≈ 320 µM) | 256 (≈ 320 µM) | 4 (≈ 4.99 µM) | 256 (≈ 320 µM) | 256 (≈ 320 µM) | 64 (≈ 79.9 µM) | 4 (≈ 4.99 µM) | 64 (≈ 79.9 µM) | 32 (≈ 40 µM) | 2 (≈ 2.5 µM) | – | – | – | – | – | – | – | – | – | – | –
5 | C=CCO/N=C1\[C@H](C)C[C@@](C)(OC)[C@H](O[C@@H]2O[C@H](C)C[C@H](N(C)C)[C@H]2O)[C@@H](C)[C@H](OCC#Cc2cncc(N)c2)[C@@H](C)C(=O)O[C@H](CC)[C@@]2(C)OC(=O)O[C@@H]2[C@H]1C | 256 (≈ 320 µM) | 256 (≈ 320 µM) | 8 (≈ 9.99 µM) | 256 (≈ 320 µM) | 128 (≈ 160 µM) | 128 (≈ 160 µM) | 4 (≈ 4.99 µM) | 128 (≈ 160 µM) | 64 (≈ 79.9 µM) | 4 (≈ 4.99 µM) | – | – | – | – | – | – | – | – | – | – | –
6 | CC[C@H]1OC(=O)[C@H](C)[C@@H](OC(=O)CCNC/C=C/c2cccnc2)[C@H](C)[C@@H](O[C@@H]2O[C@H](C)C[C@H](N(C)C)[C@H]2O)[C@](C)(OC)C[C@@H](C)/C(=N\OC)[C@H](C)[C@H]2OC(=O)O[C@@]21C | – | – | 2 (≈ 2.4 µM) | – | – | – | – | – | – | 1 (≈ 1.2 µM) | 128 (≈ 154 µM) | 1 | 2 (≈ 2.4 µM) | 2 (≈ 2.4 µM) | > 256 | 8 (≈ 9.6 µM) | 2 | 256 (≈ 307 µM) | 256 (≈ 307 µM) | > 64 | Ratio [21]: 1; MBC [22]: > 256 mg/L; Ratio [23]: >8
